Legend:
[1] = molecular target: T1, Type-2 angiotensin II receptor (Homo sapiens, UniProt P50052); assay: Displacement of [125I]-Sar1Ile8-angiotensin 2 from angiotensin 2 AT2 receptor (unknown origin) after 180 mins by gamma counting analysis
T1 sequence (P50052 whole entry): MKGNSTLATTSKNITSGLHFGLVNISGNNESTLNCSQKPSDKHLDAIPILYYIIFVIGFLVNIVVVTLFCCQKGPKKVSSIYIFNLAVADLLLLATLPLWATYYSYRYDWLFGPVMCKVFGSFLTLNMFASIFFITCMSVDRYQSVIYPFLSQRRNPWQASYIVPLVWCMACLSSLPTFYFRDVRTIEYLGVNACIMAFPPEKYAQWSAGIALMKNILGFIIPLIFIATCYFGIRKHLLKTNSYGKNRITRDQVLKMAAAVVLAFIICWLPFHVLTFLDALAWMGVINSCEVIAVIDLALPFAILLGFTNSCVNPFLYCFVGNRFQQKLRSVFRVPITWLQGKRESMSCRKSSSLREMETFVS

[2] = Antagonist activity at angiotensin 2 receptor in Japanese white rabbit thoracic aorta assessed as inhibition of angiotensin 2-induced contraction after 60 mins by Schild plot analysis; type: tissue-based, Oryctolagus cuniculus
Outline: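 Helical aortic strips (3-4 mm wide, 15-20 mm long) in 10-mL baths of bicarbonate salt solution (CaCl2·2H2O 2.5, NaHCO3 25, glucose 11.1), 37 °C, 95% O2/5% CO2, isometric tension. 1 h equilibration with 15-min washes; 67 mM KCl sets maximal contraction; 30 min washout; antagonist or vehicle for 60 min, then cumulative Ang II curves, one per strip. Response as % of KCl maximum; pA2 from Schild plot.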

[3] = molecular target: T2, Type-1 angiotensin II receptor (Homo sapiens, UniProt P30556); assay: Displacement of [125I]-Sar1Ile8-angiotensin 2 from angiotensin 2 AT1 receptor (unknown origin) after 180 mins by gamma counting analysis
T2 sequence (P30556 whole entry): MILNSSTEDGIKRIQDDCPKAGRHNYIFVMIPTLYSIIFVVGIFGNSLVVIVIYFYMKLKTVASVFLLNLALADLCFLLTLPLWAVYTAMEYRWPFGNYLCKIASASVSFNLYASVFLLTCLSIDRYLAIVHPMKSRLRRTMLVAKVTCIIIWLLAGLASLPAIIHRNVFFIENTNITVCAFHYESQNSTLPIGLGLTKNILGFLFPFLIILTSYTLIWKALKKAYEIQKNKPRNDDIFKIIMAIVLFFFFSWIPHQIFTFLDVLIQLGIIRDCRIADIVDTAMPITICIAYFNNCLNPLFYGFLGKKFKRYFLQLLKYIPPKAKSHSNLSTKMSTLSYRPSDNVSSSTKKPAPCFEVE

Rattus norvegicus = assay: Antihypertensive activity in SHR rat assessed as decrease in blood pressure at 10 mg/kg, po by tail plethysmography; type: functional
Outline: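 Male SHR, 19-21 weeks old, n = 6 per group, with a vehicle group (water, 10 mL/kg). Single oral dose of 10 mg/kg. Blood pressure and heart rate measured by tail plethysmography in unanesthetized rats after a warming period.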

[4] = molecular target: T3, Type-1 angiotensin II receptor (Homo sapiens) (UniProt P30556); assay: Ratio of losartan IC50 to compound IC50 for angiotensin 2 AT1 receptor (unknown origin)
T3 sequence (whole entry): T2 sequence (P30556 whole entry)

Row | SMILES | IC50 [1] | pA2 [2] | IC50 [3] | Activity (Rattus norvegicus) | Ratio IC50 [4]
1 | CCCc1nc2c(C)cc(NC(=O)Cc3ccccc3)cc2n1Cc1ccc(-c2ccccc2C(=O)O)cc1 | 77 nM | 8.21 | 1.2 nM |  | 
2 | CCCNC(=O)c1cc(C)c2nc(CCC)n(Cc3ccc(-c4ccccc4C(=O)O)cc3)c2c1 |  |  | 1340 nM |  | 
3 | CCCC(=O)Nc1cc(C)c2nc(CCC)n(Cc3ccc(-c4ccccc4C(=O)O)cc3)c2c1 | 53 nM |  | 0.3 nM |  | 
4 | CCCc1nc2c(C)cc(C(=O)N3CCCCC3)cc2n1Cc1ccc(-c2ccccc2C(=O)O)cc1 | 42 nM |  | 20 nM |  | 
5 | CCCc1nc2c(C)cc(C(=O)Nc3ccc(C)cc3)cc2n1Cc1ccc(-c2ccccc2C(=O)O)cc1 | 61 nM |  | 39 nM |  | 
6 | CCCc1nc2c(C)cc(NC(C)=O)cc2n1Cc1ccc(-c2ccccc2C(=O)O)cc1 |  |  | 1430 nM |  | 
7 | CCCc1nc2c(C)cc(NC(=O)c3ccccc3)cc2n1Cc1ccc(-c2ccccc2C(=O)O)cc1 | 6 nM |  | 3.9 nM |  | 
8 | CCCc1nc2c(C)cc(C(=O)NCCN3CCOCC3)cc2n1Cc1ccc(-c2ccccc2C(=O)O)cc1 | > 10000 nM | 8.2 | 11 nM |  | 
9 | CCCc1nc2c(C)cc(NC(=O)c3ccc(C)cc3)cc2n1Cc1ccc(-c2ccccc2C(=O)O)cc1 | > 10000 nM | 8.25 | 4.9 nM |  | 
10 | CCCCNC(=O)c1cc(C)c2nc(CCC)n(Cc3ccc(-c4ccccc4C(=O)O)cc3)c2c1 | 164 nM |  | 13 nM |  | 
11 | CCCc1nc2c(C)cc(C(=O)N3CCOCC3)cc2n1Cc1ccc(-c2ccccc2C(=O)O)cc1 |  |  | 1010 nM |  | 
12 | CCCc1nc2c(C)cc(C(=O)NCCc3ccccc3)cc2n1Cc1ccc(-c2ccccc2C(=O)O)cc1 | > 10000 nM | 8.51 | 3 nM | >30 mmHg | 10
13 | CCCc1nc2c(C)cc(C(=O)NCCCc3ccccc3)cc2n1Cc1ccc(-c2ccccc2C(=O)O)cc1 |  |  | 115 nM |  | 
14 | CCCc1nc2c(C)cc(NC(=O)CC)cc2n1Cc1ccc(-c2ccccc2C(=O)O)cc1 | 78 nM |  | 0.4 nM |  | 
15 | CCCc1nc2c(C)cc(C(=O)NCCCN3CCOCC3)cc2n1Cc1ccc(-c2ccccc2C(=O)O)cc1 | 718 nM |  | 10 nM |  | 
16 | CCCc1nc2c(C)cc(NC(=O)CCc3ccccc3)cc2n1Cc1ccc(-c2ccccc2C(=O)O)cc1 | 149 nM | 8.43 | 0.1 nM | >30 mmHg | 10
17 | CCCc1nc2c(C)cc(NC(=O)OC)cc2n1Cc1ccc(-c2ccccc2C(=O)O)cc1 | 4370 nM | 8.15 | 0.7 nM |  | 
18 | CCCCc1nc(Cl)c(CO)n1Cc1ccc(-c2ccccc2-c2nnn[nH]2)cc1 [LOSARTAN] |  | 7.92 |  |  | 

From ChEMBL document CHEMBL2434924, “Nonpeptidic angiotensin II AT₁ receptor antagonists derived from 6-substituted aminocarbonyl and acylamino benzimidazoles” (Eur J Med Chem, 2013)
